VLA-4 inh: inhibition in human VLA-4 binding assay, primary screen, VLA-4 allosteric modulator project, MLPCN library, flow cytometry, VLA-4 expressing cells; Integrin alpha-4 (Homo sapiens), P13612; ligand binding flow cytometry; inhibition, % (about 7 µM as worked out from the volumes in the protocol); 330,000 tested, 0.2% active; AID 2557, 2010; in the data active = inhibition above about 50%
Beta2AR agonist: beta2AR agonists driving receptor internalization, primary screen, cell-based, FAP fluorogen, flow cytometry. response, % (test concentration not listed). 340,000 tested, 0.43% active. AID 504454, 2011. Am2.2-beta2AR cells;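 active = response above a set limit, near 3 SD of response in nonfluorescent compounds, cut at about 42% in these data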
UPR CHOP act: activators of apoptotic CHOP UPR arm, primary screen, cell-based, CHO-CHOP luciferase reporter, luminescence, uHTS. UPR activation; percent of tunicamycin response over DMSO baseline. activation, % at 10 µM. 330,000 tested, 0.34% active. AID 449763, 2010;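 active = at 10 µM dose, activation of 40% or more, normalized to positive control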;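 note: 100% = tunicamycin at 10 µg/mL and 0% = DMSO alone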
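Evaluation: % reporter activation, DMSO baseline versus tunicamycin full activation; System: CHO-CHOP luciferase reporter cell line; Input: 500 cells/well; Incubation: 6 h compound treatment, 37 °C; Measured by: Steady-Glo luciferase luminescence; Dosing: one dose, 10 µM in 0.5% DMSO; Buffer or medium: F12 medium, 10% FBS; Benchmarks: positive tunicamycin 10 µg/mL, negative DMSO alone.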
CHOP inh: inhibitors of CHOP promoter induction, primary screen, cell-based, unfolded protein response, luciferase reporter; CHO-K1 CHOP-promoter luciferase, tunicamycin-induced, 15-18 h; inhibition, % at 10 µM; 220,000 tested, 3.8% active; AID 2732, 2010;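 active = compounds that reduced the stress-induced luciferase reporter signal by more than about 70% of percent inhibition, limit read from the data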;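 note: 0% = tunicamycin plus vehicle and 100% = wells without tunicamycin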
UPR XBP1 act: activators of adaptive XBP1 UPR arm, primary screen, cell-based, CHO-XBP1 luciferase reporter, luminescence, uHTS; IRE1-XBP1 UPR activation; percent of tunicamycin response, DMSO as zero; activation, % at 20 µM; 330,000 tested, 0.33% active; AID 463104, 2010;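 active = versus positive control, 20 µM dose yields 30% or more activation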;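 note: 100% = tunicamycin at 10 µg/mL and 0% = DMSO only wells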
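Signal: luciferase luminescence; Assay system: CHO-XBP1 luciferase reporter cells; Amount: one thousand reporter cells per well; Dosing: 20 µM single concentration, DMSO 1%; Benchmarks: high control tunicamycin 10 µg/mL final, low control DMSO vehicle only; Schedule: 6 h compound exposure at 37 °C, 5% CO2; Evaluation: percent activation relative to tunicamycin reference.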
CHOP confirm: retest of CHOP induction inhibitors, confirmation, cell-based; shares compounds with CHOP inh; CHO-CHOP promoter luciferase reporter, tunicamycin-induced, luminescence; inhibition, % at 10 µM; 2,100 tested, 45% active;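 active = mean of three repeat readings of reporter signal inhibition above a set limit, cut at about 70% in these data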;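 note: 0% = tunicamycin plus vehicle and 100% = wells lacking tunicamycin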
* = called active by the depositor. Many of the other results were omitted from the sample, so hits are more common in it than they were.

`CCOC(=O)N1CCN(S(=O)(=O)c2ccc3c4c(cccc24)C(=O)N3)CC1` gave VLA-4 inh -11, Beta2AR agonist -8, UPR CHOP act 2 and UPR XBP1 act -2.
Screening Cc1ccc(NC(=O)c2ccc(Nc3c([N+](=O)[O-])cc([N+](=O)[O-])cc3[N+](=O)[O-])cc2)cc1 returned VLA-4 inh 8, Beta2AR agonist 14, UPR CHOP act -6, CHOP inh 104*, UPR XBP1 act -5 and CHOP confirm 108*.
For C#CCN(C(=O)c1cc(COc2cccc(C(F)(F)F)c2)on1)C1CCCCC1 the results were VLA-4 inh 5, Beta2AR agonist -5, UPR CHOP act -1 and UPR XBP1 act -8.
CCCCn1nnc(NC(=S)NC(=O)c2ccc(OCC)c([N+](=O)[O-])c2)n1 was read as VLA-4 inh 5, Beta2AR agonist -11, UPR CHOP act 0 and UPR XBP1 act -2.
Screening COC(=O)c1ccc2c(c1)C(C)(C)C(/C=C/c1ccccc1O)=[N+]2C returned VLA-4 inh inactive, Beta2AR agonist 62*, UPR CHOP act -9, CHOP inh 108*, UPR XBP1 act -6 and CHOP confirm 120*.
For CCCCNc1ccc(C(CC(N)=O)NC(=O)Cc2cccc3ccccc23)cc1[N+](=O)[O-] (stereo not drawn) the results were VLA-4 inh -7, Beta2AR agonist -3, UPR CHOP act 0, CHOP inh 104*, UPR XBP1 act -2 and CHOP confirm 26.
For CCN1CCN(C(=O)CCc2nnc(CCCCc3ccccc3)o2)[C@@H](C)C1=O the results were VLA-4 inh 10, Beta2AR agonist 5, UPR CHOP act -1, CHOP inh 15 and UPR XBP1 act 0.
`COc1ccc(S(=O)(=O)N2CCN(C(=O)C3CC(=O)N(c4ccccc4F)C3)CC2)cc1OC` (stereo not drawn) gave Beta2AR agonist 12.
`CCN1CCN(c2cc(C)c3cc(NC(=S)N4CCN(c5ccc(F)cc5)CC4)ccc3n2)CC1` gave VLA-4 inh -11, Beta2AR agonist 10, UPR CHOP act 5, CHOP inh 106*, UPR XBP1 act 0 and CHOP confirm -9.
Screening CC(C)(C)c1cc(S(=O)(=O)CCc2ccccn2)cc(C(C)(C)C)c1F returned VLA-4 inh 19, Beta2AR agonist -20, UPR CHOP act 2, CHOP inh 97*, UPR XBP1 act 1 and CHOP confirm 131*.
`CCCCCCn1c(-c2ccco2)nc2oc3cc(OC)ccc3c(=O)c2c1=O` gave VLA-4 inh -8, Beta2AR agonist -15, UPR CHOP act 0, CHOP inh 96*, UPR XBP1 act 2 and CHOP confirm 107*.
CCN1C(=O)c2cccc3c(NS(=O)(=O)c4ccc(NC(C)=O)cc4)ccc1c23 was read as VLA-4 inh -6, Beta2AR agonist -3, UPR CHOP act -3, CHOP inh -18 and UPR XBP1 act 0.
`CC(C)(C)OC(=O)N[C@@H](Cc1ccccc1)c1nnc(S(=O)(=O)Cc2ccccc2)o1` gave VLA-4 inh 44, UPR CHOP act -10, CHOP inh 109*, UPR XBP1 act -5 and CHOP confirm 125*.
For CC(=O)Nc1ccc(N2CCOCC2)c([N+](=O)[O-])c1 the results were VLA-4 inh 19, Beta2AR agonist 4, UPR CHOP act 1, CHOP inh 25 and UPR XBP1 act 2.
Screening NS(=O)(=O)c1ccc(CCNC(=O)C(=O)c2cn(CC(=O)N3CCOCC3)c3ccccc23)cc1 returned VLA-4 inh 7, Beta2AR agonist -1, UPR CHOP act 2 and UPR XBP1 act -3.
For CCCc1nc2nc(C)c(NS(=O)(=O)c3ccc(C(C)(C)C)cc3)c(=O)n2[nH]1 the results were VLA-4 inh -2, Beta2AR agonist 25, UPR CHOP act 2 and UPR XBP1 act 0.
`CC1C/C(=C/c2ccccn2)C(=O)/C(=C/c2ccccn2)C1` (stereo not drawn) gave VLA-4 inh 10, Beta2AR agonist 17, UPR CHOP act 14, CHOP inh 108*, UPR XBP1 act -6 and CHOP confirm 113*.
Screening O=c1[nH]c2ccc(Cl)cc2c(-c2ccccc2)c1SC(=S)N1CCOCC1 returned VLA-4 inh 17, Beta2AR agonist 11, UPR CHOP act -2, CHOP inh 99*, UPR XBP1 act -1 and CHOP confirm 36.

From PubChem BioAssay
